According to ChEMBL document CHEMBL3779805, “Orally bioavailable pyridine and pyrimidine-based Factor XIa inhibitors: Discovery of the methyl N-phenyl carbamate P2 prime group” (Bioorg Med Chem, 2016):
One block for each compound: values may come before it.

Experiments:
Plasminogen = Plasminogen (Homo sapiens, UniProt P00747); experiment: Inhibition of human plasmin assessed as reduction in release of p-nitroaniline after 10 to 120 mins by Michaelis-Menten equation analysis
Outline: (§1)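 Purified human enzymes with commercial synthetic peptide substrates. IC50 from 4–11 inhibitor concentrations, run in duplicate at a fixed substrate concentration (standard error <20%). Ki = IC50/(1+S/Km), assuming competitive inhibition.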

Plasma kallikrein = Plasma kallikrein (Homo sapiens, UniProt P03952); experiment: Inhibition of human plasma kallikrein assessed as reduction in release of p-nitroaniline after 10 to 120 mins by Michaelis-Menten equation analysis; format: cell-free; outline: as §1
Plasma kallikrein, sequence (P03952 20-390 limits assumed): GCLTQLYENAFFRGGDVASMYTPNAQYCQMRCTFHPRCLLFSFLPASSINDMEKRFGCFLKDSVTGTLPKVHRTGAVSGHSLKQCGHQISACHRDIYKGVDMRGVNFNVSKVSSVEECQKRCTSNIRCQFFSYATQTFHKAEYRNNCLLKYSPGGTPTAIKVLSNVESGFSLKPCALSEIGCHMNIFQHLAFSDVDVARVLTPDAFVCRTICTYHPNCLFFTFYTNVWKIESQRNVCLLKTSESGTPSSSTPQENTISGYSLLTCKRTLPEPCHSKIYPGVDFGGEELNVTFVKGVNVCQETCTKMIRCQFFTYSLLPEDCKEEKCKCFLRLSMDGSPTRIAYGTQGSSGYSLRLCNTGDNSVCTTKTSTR
Plasma kallikrein, sequence (P03952 391-638 limits assumed): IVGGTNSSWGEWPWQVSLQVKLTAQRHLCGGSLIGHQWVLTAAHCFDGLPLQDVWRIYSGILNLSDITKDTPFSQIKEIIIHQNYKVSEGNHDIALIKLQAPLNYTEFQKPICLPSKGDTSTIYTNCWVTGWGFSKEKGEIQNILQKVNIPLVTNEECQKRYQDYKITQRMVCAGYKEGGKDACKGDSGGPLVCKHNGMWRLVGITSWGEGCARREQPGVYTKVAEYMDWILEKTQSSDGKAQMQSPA

Prothrombin = Prothrombin (Homo sapiens, UniProt P00734); experiment: Inhibition of human coagulation thrombin assessed as reduction in release of p-nitroaniline after 10 to 120 mins by Michaelis-Menten equation analysis; outline: as §1
[1] = target: Urokinase-type plasminogen activator (Homo sapiens, UniProt P00749); experiment: Inhibition of human urokinase assessed as reduction in release of p-nitroaniline after 10 to 120 mins by Michaelis-Menten equation analysis; outline: as §1
Coagulation factor X = Coagulation factor X (Homo sapiens, UniProt P00742); experiment: Inhibition of human coagulation factor 10a assessed as reduction in release of p-nitroaniline after 10 to 120 mins by Michaelis-Menten equation analysis; outline: as §1
Coagulation factor X, sequence (P00742 41-179 limits assumed): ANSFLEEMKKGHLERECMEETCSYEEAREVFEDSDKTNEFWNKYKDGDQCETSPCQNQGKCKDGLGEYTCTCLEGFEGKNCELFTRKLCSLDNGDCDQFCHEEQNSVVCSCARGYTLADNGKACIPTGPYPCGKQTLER
Coagulation factor X, sequence (P00742 235-488 limits assumed): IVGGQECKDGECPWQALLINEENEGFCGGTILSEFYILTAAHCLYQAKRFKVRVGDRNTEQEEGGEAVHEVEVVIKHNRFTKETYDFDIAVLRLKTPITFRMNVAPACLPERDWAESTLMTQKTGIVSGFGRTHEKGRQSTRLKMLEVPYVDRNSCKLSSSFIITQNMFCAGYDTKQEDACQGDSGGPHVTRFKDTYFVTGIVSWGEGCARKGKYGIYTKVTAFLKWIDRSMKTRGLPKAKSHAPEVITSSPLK

Plasma = experiment: Anticoagulant activity in human plasma assessed as concentration required for 50% increase in activated partial thromboplastin time by automated coagulation analyzer; format: functional
Outline: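 aPTT clotting assay in pooled normal human plasma on an automated coagulation analyzer with commercial reagents. EC1.5x is the inhibitor plasma concentration giving a 50% increase in clotting time over the no-inhibitor control.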

Coagulation factor VII = target: T1, Coagulation factor VII (Homo sapiens, UniProt P08709); experiment: Inhibition of human coagulation factor 7a assessed as reduction in release of p-nitroaniline after 10 to 120 mins by Michaelis-Menten equation analysis; outline: as §1
T1 sequence (P08709 whole entry): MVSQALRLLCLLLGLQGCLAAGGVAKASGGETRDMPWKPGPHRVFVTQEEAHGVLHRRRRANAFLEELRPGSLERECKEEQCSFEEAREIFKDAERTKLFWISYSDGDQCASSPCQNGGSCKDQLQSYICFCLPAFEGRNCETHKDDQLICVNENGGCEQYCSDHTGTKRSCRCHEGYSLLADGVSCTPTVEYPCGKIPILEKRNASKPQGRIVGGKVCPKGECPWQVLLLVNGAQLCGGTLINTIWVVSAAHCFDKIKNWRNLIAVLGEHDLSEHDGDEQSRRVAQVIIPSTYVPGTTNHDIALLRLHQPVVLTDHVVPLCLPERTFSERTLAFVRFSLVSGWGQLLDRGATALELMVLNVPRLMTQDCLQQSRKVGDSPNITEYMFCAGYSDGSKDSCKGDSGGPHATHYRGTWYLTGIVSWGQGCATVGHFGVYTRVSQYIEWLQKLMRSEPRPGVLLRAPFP

[2] = target: Vitamin K-dependent protein C (Homo sapiens, UniProt P04070); experiment: Inhibition of human activated protein C assessed as reduction in release of p-nitroaniline after 10 to 120 mins by Michaelis-Menten equation analysis; outline: as §1
Vitamin K-dependent protein C, sequence (P04070 43-197 limits assumed): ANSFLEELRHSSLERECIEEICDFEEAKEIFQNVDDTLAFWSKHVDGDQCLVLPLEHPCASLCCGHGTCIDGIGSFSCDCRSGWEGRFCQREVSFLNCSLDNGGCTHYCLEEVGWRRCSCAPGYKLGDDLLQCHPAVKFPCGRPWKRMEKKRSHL
Vitamin K-dependent protein C, sequence (P04070 212-461 limits assumed): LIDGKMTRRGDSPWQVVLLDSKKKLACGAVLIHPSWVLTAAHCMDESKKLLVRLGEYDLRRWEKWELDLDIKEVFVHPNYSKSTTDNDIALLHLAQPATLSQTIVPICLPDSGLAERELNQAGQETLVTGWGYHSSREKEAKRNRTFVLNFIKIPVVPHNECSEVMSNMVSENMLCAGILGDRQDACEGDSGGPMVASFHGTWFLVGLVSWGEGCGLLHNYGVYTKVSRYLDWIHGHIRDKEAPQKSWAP

Coagulation factor IX = Coagulation factor IX (Homo sapiens, UniProt P00740); experiment: Inhibition of human coagulation factor 9a assessed as reduction in release of p-nitroaniline after 10 to 120 mins by Michaelis-Menten equation analysis; outline: as §1
Coagulation factor IX, sequence (P00740 47-191 limits assumed): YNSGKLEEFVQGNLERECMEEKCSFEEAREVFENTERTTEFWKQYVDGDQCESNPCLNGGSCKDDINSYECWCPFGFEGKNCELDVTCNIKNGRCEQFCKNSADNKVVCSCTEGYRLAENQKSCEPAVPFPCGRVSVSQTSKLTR
Coagulation factor IX, sequence (P00740 227-461 limits assumed): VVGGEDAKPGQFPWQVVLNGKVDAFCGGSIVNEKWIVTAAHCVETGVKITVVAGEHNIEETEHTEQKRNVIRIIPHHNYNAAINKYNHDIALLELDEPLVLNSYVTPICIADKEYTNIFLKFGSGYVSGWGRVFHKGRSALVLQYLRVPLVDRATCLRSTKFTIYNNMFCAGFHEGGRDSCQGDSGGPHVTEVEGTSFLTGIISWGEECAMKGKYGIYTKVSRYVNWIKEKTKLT

Trypsin = Trypsin (Homo sapiens, UniProt P07477+P07478+P35030); experiment: Inhibition of human coagulation trypsin assessed as reduction in release of p-nitroaniline after 10 to 120 mins by Michaelis-Menten equation analysis; format: protein assay; outline: as §1
Coagulation factor XI = Coagulation factor XI (Homo sapiens, UniProt P03951)
Coagulation factor XI, sequence (P03951 19-387 limits assumed): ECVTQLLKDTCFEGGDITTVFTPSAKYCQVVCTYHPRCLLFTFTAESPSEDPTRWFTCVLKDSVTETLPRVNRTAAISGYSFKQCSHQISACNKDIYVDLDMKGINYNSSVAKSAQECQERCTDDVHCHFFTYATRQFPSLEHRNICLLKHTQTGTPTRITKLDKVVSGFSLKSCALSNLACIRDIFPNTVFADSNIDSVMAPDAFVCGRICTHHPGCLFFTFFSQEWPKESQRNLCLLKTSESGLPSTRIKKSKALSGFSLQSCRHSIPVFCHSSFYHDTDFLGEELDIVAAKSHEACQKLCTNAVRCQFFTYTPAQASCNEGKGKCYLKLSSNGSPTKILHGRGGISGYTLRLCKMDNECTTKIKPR
Coagulation factor XI, sequence (P03951 388-625 limits assumed): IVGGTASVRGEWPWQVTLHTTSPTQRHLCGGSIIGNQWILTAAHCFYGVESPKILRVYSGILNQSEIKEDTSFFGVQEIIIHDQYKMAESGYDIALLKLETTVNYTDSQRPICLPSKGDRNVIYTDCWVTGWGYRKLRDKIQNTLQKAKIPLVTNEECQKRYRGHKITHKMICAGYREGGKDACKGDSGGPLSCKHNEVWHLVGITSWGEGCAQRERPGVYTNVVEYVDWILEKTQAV

[3] = target: Tissue-type plasminogen activator (Homo sapiens, UniProt P00750); experiment: Inhibition of human TPA assessed as reduction in release of p-nitroaniline after 10 to 120 mins by Michaelis-Menten equation analysis; outline: as §1
Tissue-type plasminogen activator, sequence (P00750 whole entry): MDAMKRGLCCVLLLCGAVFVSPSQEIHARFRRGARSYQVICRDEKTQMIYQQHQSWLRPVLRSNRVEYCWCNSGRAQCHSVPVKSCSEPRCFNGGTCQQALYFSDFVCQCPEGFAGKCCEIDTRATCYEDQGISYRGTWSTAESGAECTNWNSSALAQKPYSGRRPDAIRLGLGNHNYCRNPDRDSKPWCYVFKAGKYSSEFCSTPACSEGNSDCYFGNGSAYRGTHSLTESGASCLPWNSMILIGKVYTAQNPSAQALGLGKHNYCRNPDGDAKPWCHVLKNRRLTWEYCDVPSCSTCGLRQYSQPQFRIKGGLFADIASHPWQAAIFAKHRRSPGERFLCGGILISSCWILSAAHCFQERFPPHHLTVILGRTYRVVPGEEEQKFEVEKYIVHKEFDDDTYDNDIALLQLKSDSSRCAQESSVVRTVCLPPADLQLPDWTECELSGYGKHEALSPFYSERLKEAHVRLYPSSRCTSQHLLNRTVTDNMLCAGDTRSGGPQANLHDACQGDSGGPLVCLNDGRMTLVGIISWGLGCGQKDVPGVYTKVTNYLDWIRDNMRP

[4] = Inhibition of human […] chymotrypsin assessed as reduction in release of p-nitroaniline after 10 to 120 mins by Michaelis-Menten equation analysis
[5] = (§2) Clearance in beagle dog plasma at 0.2 mg/kg, iv and 0.2 mg/kg, po administered in cassette format by LC-MS/MS method; format: ADME, organism-based, Canis lupus familiaris; details: beagle, plasma
Outline: (§3)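 Dogs dosed iv and po in N-in-1 (cassette) format. The same vehicle was used for both routes: 70% water, 10% ethanol, 10% dimethylacetamide, 10% polypropylene glycol.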

[6] = (§4) Half life in beagle dog plasma at 0.2 mg/kg, iv and 0.2 mg/kg, po by LC-MS/MS method; format: ADME, organism-based, Canis lupus familiaris; details: beagle, plasma; outline: as §3
[7] = (§5) Volume of distribution at steady state in beagle dog plasma at 0.2 mg/kg, iv and 0.2 mg/kg, po by LC-MS/MS method; format: ADME, organism-based, Canis lupus familiaris; details: beagle, plasma, read-out: Vdss; outline: as §3
[8] = Oral bioavailability in beagle dog plasma at 0.2 mg/kg by LC-MS/MS method; format: ADME, organism-based, Canis lupus familiaris; outline: as §3
[9] = AUC in beagle dog plasma at 0.2 mg/kg, iv and 0.2 mg/kg, po by LC-MS/MS method; format: ADME, organism-based, Canis lupus familiaris; outline: as §3
Canis familiaris [10] = experiment: as §2; format: ADME, organism-based, Canis lupus familiaris; details: in vivo; outline: as §3
Canis familiaris [11] = experiment: as §4; format: ADME, organism-based, Canis lupus familiaris; details: in vivo; outline: as §3
Canis familiaris [12] = experiment: as §5; format: ADME, organism-based, Canis lupus familiaris; details: in vivo; outline: as §3
[13] = Oral bioavailability in beagle dog plasma at 0.43 mg/kg by LC-MS/MS method; format: ADME, organism-based, Canis lupus familiaris; outline: as §3
Canis familiaris [14] = experiment: Half life in beagle dog plasma at 0.27 mg/kg, iv and 0.43 mg/kg, po by LC-MS/MS method; format: ADME, organism-based, Canis lupus familiaris; details: in vivo; outline: as §3
Canis familiaris [15] = experiment: Volume of distribution at steady state in beagle dog plasma at 0.27 mg/kg, iv and 0.43 mg/kg, po by LC-MS/MS method; format: ADME, organism-based, Canis lupus familiaris; details: in vivo; outline: as §3
Canis familiaris [16] = experiment: Clearance in beagle dog plasma at 0.27 mg/kg, iv and 0.43 mg/kg, po administered in cassette format by LC-MS/MS method; format: ADME, organism-based, Canis lupus familiaris; details: in vivo; outline: as §3

Plasminogen, sequence (P00747 97-580 limits assumed): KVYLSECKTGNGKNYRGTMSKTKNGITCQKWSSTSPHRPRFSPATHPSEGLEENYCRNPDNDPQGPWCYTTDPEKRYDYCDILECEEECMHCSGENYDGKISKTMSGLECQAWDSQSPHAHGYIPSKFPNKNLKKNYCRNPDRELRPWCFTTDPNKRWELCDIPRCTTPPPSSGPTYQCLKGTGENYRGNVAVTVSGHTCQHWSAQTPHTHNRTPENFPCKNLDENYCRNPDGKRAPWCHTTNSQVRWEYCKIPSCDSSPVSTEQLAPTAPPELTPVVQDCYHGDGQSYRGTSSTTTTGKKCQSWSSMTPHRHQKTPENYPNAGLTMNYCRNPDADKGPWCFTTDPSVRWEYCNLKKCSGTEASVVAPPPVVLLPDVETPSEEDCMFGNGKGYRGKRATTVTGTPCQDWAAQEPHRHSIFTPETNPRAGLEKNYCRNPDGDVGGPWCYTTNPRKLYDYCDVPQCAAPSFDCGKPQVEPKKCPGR
Plasminogen, sequence (P00747 581-810 limits assumed): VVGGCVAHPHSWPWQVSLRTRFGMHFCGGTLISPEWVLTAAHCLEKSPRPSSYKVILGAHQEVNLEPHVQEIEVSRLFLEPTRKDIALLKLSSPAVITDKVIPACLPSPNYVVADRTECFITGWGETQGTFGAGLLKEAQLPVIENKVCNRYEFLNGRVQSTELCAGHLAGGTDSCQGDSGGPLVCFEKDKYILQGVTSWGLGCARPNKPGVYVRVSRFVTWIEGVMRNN

Ki (Plasminogen): > 22100 nM | Ki (Plasma kallikrein): 550 nM | Ki (Prothrombin): > 12600 nM | Ki [1]: > 14100 nM | Ki (Coagulation factor X): > 9000 nM | Ki (Coagulation factor VII): > 15200 nM | Ki [2]: > 30200 nM | Ki (Coagulation factor IX): > 34900 nM | Ki (Trypsin): 999 nM | Ki (Coagulation factor XI): 3.7 nM | Ki [3]: > 21900 nM | Ki [4]: > 20800 nM
SMILES: NC[C@H]1CC[C@H](C(=O)N[C@@H](Cc2ccccc2)c2cc(-c3ccc4[nH]nc(O)c4c3)ccn2)CC1
EC1.5 (Plasma): 0.4 µM

Ki (Coagulation factor XI): 53 nM
SMILES: NC[C@H]1CC[C@H](C(=O)NC(Cc2ccccc2)c2cc(-c3ccc4[nH]nc(N)c4c3)ccn2)CC1 (mixture of isomers)
EC1.5 (Plasma): 26 µM

Ki (Coagulation factor XI): 3.8 nM
SMILES: NC[C@H]1CC[C@H](C(=O)N[C@@H](Cc2ccccc2)c2cc(-c3ccc4c(N)noc4c3)ccn2)CC1
EC1.5 (Plasma): 0.6 µM

clearance [5]: 0.122 mL/min/kg | half-life [6]: 6.8 h | Vd [7]: 4 L/kg | bioavailability [8]: 28% | Ki (Coagulation factor XI): 6.7 nM | AUC [9]: 0.23 µM·h
SMILES: COC(=O)Nc1ccc(-c2cc([C@H](Cc3ccccc3)NC(=O)/C=C/c3cc(Cl)ccc3-n3cnnn3)ncn2)cc1
EC1.5 (Plasma): 21 µM

clearance (Canis familiaris [10]): 30 mL/min/kg | t1/2 (Canis familiaris [11]): 1.5 h | Vdss (Canis familiaris [12]): 1.6 L/kg | bioavailability [8]: 0% | Ki (Coagulation factor XI): 2.4 nM
SMILES: COC(=O)Nc1ccc(-c2cc([C@H](Cc3ccccc3)NC(=O)/C=C/c3cc(Cl)ccc3-n3cnnn3)[nH]c(=O)c2)cc1
EC1.5 (Plasma): 2.8 µM

Ki (Coagulation factor XI): 144 nM
SMILES: NC[C@H]1CC[C@H](C(=O)NC(Cc2ccccc2)c2cc(-c3ccc4c(N)nccc4c3)ccn2)CC1 (mixture of isomers)

bioavailability [13]: 0% | t1/2 (Canis familiaris [14]): 1.2 h | Vdss (Canis familiaris [15]): 3.4 L/kg | clearance (Canis familiaris [16]): 50 mL/min/kg | Ki (Coagulation factor XI): 7.2 nM | Ki [4]: > 20800 nM
SMILES: NC[C@H]1CC[C@H](C(=O)N[C@@H](Cc2ccccc2)c2cc(-c3ccc4c(N)n[nH]c4c3)ccn2)CC1
EC1.5 (Plasma): 0.5 µM

Ki (Coagulation factor XI): 17 nM
SMILES: COC(=O)Nc1ccc(-c2cccc([C@H](Cc3ccccc3)NC(=O)[C@H]3CC[C@H](CN)CC3)c2)cc1
EC1.5 (Plasma): 13 µM

Ki (Coagulation factor XI): 205 nM
SMILES: NC[C@H]1CC[C@H](C(=O)NC(Cc2ccccc2)c2cc(-c3cccc(C(=O)O)c3)ccn2)CC1 (mixture of isomers)

Ki (Coagulation factor XI): 97 nM
SMILES: NC[C@H]1CC[C@H](C(=O)NC(Cc2ccccc2)c2cc(-c3ccc4c(O)n[nH]c4c3)ccn2)CC1 (mixture of isomers)

clearance (Canis familiaris [10]): 21 mL/min/kg | bioavailability [8]: 10% | AUC [9]: 0.03 µM·h
SMILES: COC(=O)Nc1ccc(-c2c[nH]c([C@H](Cc3ccccc3)NC(=O)/C=C/c3cc(Cl)ccc3-n3cnnn3)n2)cc1
EC1.5 (Plasma): 8.6 µM

Ki (Coagulation factor XI): 3.2 nM
SMILES: NC[C@H]1CC[C@H](C(=O)N[C@H](Cc2ccccc2)c2cc(-c3ccc4c(N)noc4c3)ccn2)CC1

Ki (Coagulation factor XI): 9.2 nM
SMILES: NC[C@H]1CC[C@H](C(=O)NC(Cc2ccccc2)c2cc(-c3ccc4c(N)noc4c3)ccn2)CC1 (mixture of isomers)

Ki (Coagulation factor XI): 7.5 nM
SMILES: NC[C@H]1CC[C@H](C(=O)NC(Cc2ccccc2)c2cc(-c3ccc4[nH]nc(O)c4c3)ccn2)CC1 (mixture of isomers)
EC1.5 (Plasma): 0.5 µM
